≈ marks a conversion by molar mass, not a printed value.
What was measured:
[1] = tested on: Human immunodeficiency virus 1; experiment: Binding affinity to HIV1 gp41 heptad repeat 1 region assessed as thermal stability of HR1/HR2 peptide bundle complex at 1 uM in presence of 8M urea
[2] = Clearance in cynomolgus monkey at 1 to 2 mg/kg, iv; format: ADME, organism-based, Macaca fascicularis; set-up: dose 1-2 mg/kg, route intravenous; details: in vivo
Summary of the method: (§1)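 Male cynomolgus monkeys received a single i.v. dose of about 1–2 mg/kg in isotonic phosphate-mannitol vehicle, given as cassettes (typically n ≤ 8). Plasma was protein-precipitated with 0.5% formic acid in acetonitrile and peptide measured by reversed-phase HPLC. Parameters were fitted with mono- or biexponential models.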

[3] = Half life in cynomolgus monkey at 1 to 2 mg/kg, iv; format: ADME, organism-based, Macaca fascicularis; set-up: dose 1-2 mg/kg, route intravenous; details: in vivo
Summary of the method: as §1

[4] = tested on: Human immunodeficiency virus 1; experiment: Antiviral activity against HIV1 3B infected in human PBMCs by reverse transcriptase assay; format: functional, organism-based; details: Human immunodeficiency virus 1, 3B
Summary of the method: (§2)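 CD8-depleted activated PBMC targets infected at high MOI by spinoculation; infected cells incubated with uninfected targets at 2 × 10⁵ cells per well with serially diluted peptide for 9 days. Fresh compound added and samples taken every 2–3 days. Replication read by reverse transcriptase assay; IC50 from reduction in RT signal relative to infected untreated wells.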

[5] = tested on: Human immunodeficiency virus 1; experiment: Antiviral activity against HIV1 098 isolate infected in human PBMCs by reverse transcriptase assay; format: functional, organism-based
Summary of the method: as §2

[6] = tested on: Human immunodeficiency virus 1; experiment: Antiviral activity against HIV1 098-T20 isolate infected in human PBMCs by reverse transcriptase assay; format: functional, organism-based
Summary of the method: as §2

[7] = tested on: Human immunodeficiency virus 1; experiment: Antiviral activity against HIV1 098-T1249 isolate infected in human PBMCs by reverse transcriptase assay; format: functional, organism-based
Summary of the method: as §2

[8] = tested on: Human immunodeficiency virus 1; experiment: Antiviral activity against HIV1 098-T651 isolate infected in human PBMCs by reverse transcriptase assay; format: functional, organism-based
Summary of the method: as §2

Compound | Tm [1] [°C] | clearance [2] [mL/min/kg] | half-life [3] [min] | IC50 [4] [µg/mL] | IC50 [5] [µg/mL] | IC50 [6] [µg/mL] | IC50 [7] [µg/mL] | IC50 [8] [µg/mL]
CC[C@H](C)[C@H](NC(=O)[C@H](C)NC(=O)[C@H](CCCNC(=N)N)NC(=O)[C@H](CC(=O)O)NC(=O)[C@H](Cc1c[nH]c2ccccc12)NC(=O)[C@H](C)NC(=O)[C@H](CCC(=O)O)NC(=O)[C@H](Cc1c[nH]c2ccccc12)NC(=O)[C@@H](NC(=O)[C@@H](N)[C@@H](C)O)[C@@H](C)O)C(=O)N[C@@H](C)C(=O)N[C@@H](CCC(=O)O)C(=O)N[C@@H](Cc1ccc(O)cc1)C(=O)N[C@@H](C)C(=O)N[C@@H](C)C(=O)N[C@@H](CCCNC(=N)N)C(=O)N[C@H](C(=O)N[C@@H](CCC(=O)O)C(=O)N[C@@H](C)C(=O)N[C@@H](CC(C)C)C(=O)N[C@H](C(=O)N[C@@H](CCCNC(=N)N)C(=O)N[C@@H](C)C(=O)N[C@@H](CC(C)C)C(=O)N[C@@H](CCC(N)=O)C(=O)N[C@@H](CCC(=O)O)C(=O)N[C@@H](CC(C)C)C(=O)N[C@@H](CCC(N)=O)C(=O)N[C@@H](CCC(=O)O)C(=O)N[C@@H](CCCCN)C(=O)N[C@@H](CC(N)=O)C(=O)N[C@@H](CCC(N)=O)C(=O)N[C@@H](C)C(=O)N[C@H](C(=O)N[C@@H](CC(C)C)C(=O)N[C@@H](CCCNC(=N)N)C(=O)N[C@@H](CCC(=O)O)C(=O)N[C@@H](CC(C)C)C(=O)O)[C@@H](C)CC)[C@@H](C)CC)[C@@H](C)CC | 84 |  |  |  |  |  |  | 
H-TTWEAWDRAIAEYAARIEALIRAAQELQEKNEAALREL-OH | 89 | 0.433 | 456 | 0.007 | 0.021 | 0.035 | 0.03 | 0.02
H-TTWEAWDRAIAEYAARIEALIRAAQELQEKLEAALREL-OH | 92 | 0.0333 | 1850 | 0.172 | 0.6 | 0.416 | 0.555 | 0.987
enfuvirtide | < 5 | 0.667 | 528 | 0.006 | 0.05 | 0.526 | 55 | 47.8
H-TTWEAWDRAIAEYAARIEALIRALQELQEKNEAILREL-OH |  | 0.15 | 576 | 0.065 | 0.118 | 0.154 | 0.192 | > 20
H-TTWEAWDRAIAEYAARIEALIRALQELQEKNEAALREL-OH | 82 | 0.133 | 516 | 0.03 | 0.054 | 0.084 | 0.147 | 0.242
CC[C@H](C)[C@H](NC(=O)[C@H](CCC(N)=O)NC(=O)[C@H](C)NC(=O)[C@H](CCC(N)=O)NC(=O)[C@H](CCC(=O)O)NC(=O)[C@H](CC(C)C)NC(=O)[C@H](CC(C)C)NC(=O)[C@H](C)NC(=O)[C@@H](NC(=O)[C@@H](NC(=O)[C@H](CCCCN)NC(=O)[C@H](CCC(N)=O)NC(=O)[C@H](CCC(=O)O)NC(=O)[C@H](Cc1c[nH]c2ccccc12)NC(=O)[C@H](CCC(=O)O)NC(=O)[C@H](CCC(N)=O)NC(=O)[C@@H](N)Cc1c[nH]c2ccccc12)[C@@H](C)CC)[C@@H](C)O)C(=O)N[C@@H](CCC(N)=O)C(=O)N[C@@H](CCC(N)=O)C(=O)N[C@@H](CCC(=O)O)C(=O)N[C@@H](CCCCN)C(=O)N[C@@H](CC(N)=O)C(=O)N[C@@H](CCC(=O)O)C(=O)N[C@@H](Cc1ccc(O)cc1)C(=O)N[C@@H](CCC(=O)O)C(=O)N[C@@H](CC(C)C)C(=O)N[C@@H](CCC(N)=O)C(=O)N[C@@H](CCCCN)C(=O)N[C@@H](CC(C)C)C(=O)N[C@@H](CC(=O)O)C(=O)N[C@@H](CCCCN)C(=O)N[C@@H](Cc1c[nH]c2ccccc12)C(=O)N[C@@H](C)C(=O)N[C@@H](CO)C(=O)N[C@@H](CC(C)C)C(=O)N[C@@H](Cc1c[nH]c2ccccc12)C(=O)N[C@@H](CCC(=O)O)C(=O)N[C@@H](Cc1c[nH]c2ccccc12)C(=O)N[C@@H](Cc1ccccc1)C(=O)O | 59 | 0.167 | 354 | 0.003 (≈ 0.601 nM) | 0.013 (≈ 2.6 nM) | 0.022 (≈ 4.4 nM) | 0.363 (≈ 72.7 nM) | 8.14 (≈ 1630 nM)
H-TTWEAWDRAIAEYAARIEALIRALQEQQEKNEAILREL-OH | 85 | 0.2 | 744 | 0.019 | 0.043 | 0.079 | 0.038 | 0.196
H-TTWEAWDRAIAEYAARIEALIRALQELQEKLEAILREL-OH |  | 0.05 | 2120 | 3.16 | > 20 | > 20 | > 20 | > 20
H-TTWEEWDREINEYTSRIESLIRESQEQQEKNEQELREL-OH | 80 |  |  | 0.012 | 0.021 | 0.056 | 0.037 | 0.167
CC[C@H](C)[C@H](NC(=O)[C@H](CC(C)C)NC(=O)[C@H](CO)NC(=O)[C@H](Cc1cnc[nH]1)NC(=O)[C@H](NC(=O)[C@H](CC(C)C)NC(=O)[C@H](CO)NC(=O)[C@@H](NC(=O)[C@H](Cc1ccc(O)cc1)NC(=O)[C@H](CC(N)=O)NC(=O)[C@H](CC(N)=O)NC(=O)[C@@H](NC(=O)[C@H](CCC(=O)O)NC(=O)[C@H](CCCNC(=N)N)NC(=O)[C@H](CC(=O)O)NC(=O)[C@H](Cc1c[nH]c2ccccc12)NC(=O)[C@H](CCC(=O)O)NC(=O)[C@H](CCSC)NC(=O)[C@H](Cc1c[nH]c2ccccc12)NC(=O)[C@@H](NC(=O)[C@@H](N)CCSC)[C@@H](C)O)[C@@H](C)CC)[C@@H](C)O)[C@@H](C)CC)C(=O)N[C@@H](CCC(=O)O)C(=O)N[C@@H](CCC(=O)O)C(=O)N[C@@H](CO)C(=O)N[C@@H](CCC(N)=O)C(=O)N[C@@H](CC(N)=O)C(=O)N[C@@H](CCC(N)=O)C(=O)N[C@@H](CCC(N)=O)C(=O)N[C@@H](CCC(=O)O)C(=O)N[C@@H](CCCCN)C(=O)N[C@@H](CC(N)=O)C(=O)N[C@@H](CCC(=O)O)C(=O)N[C@@H](CCC(N)=O)C(=O)N[C@@H](CCC(=O)O)C(=O)N[C@@H](CC(C)C)C(=O)N[C@@H](CC(C)C)C(=O)O | 68 | 7.2 | 18 | 0.008 (≈ 1.79 nM) | 0.033 (≈ 7.36 nM) | 0.06 (≈ 13.4 nM) | 0.151 (≈ 33.7 nM) | 7.6 (≈ 1700 nM)
H-TTWEAWDRAIAEYAARIEALIRAAQEQQEKLEAVLREL-OH | 85 | 0.0667 | 1720 | 0.022 | 0.049 | 0.093 | 0.046 | 0.242
H-TTWEAWDRAIAEYAARIEALIRASQEQQEKNEAELREL-OH | 78 | 1.43 | 72 | 0.006 | 0.013 | 0.022 | 0.072 | 1.31
H-TTWEAWDRAIAEYAARIEALIRAAQEQQEKNEAILREL-OH |  | 1.1 | 204 | 0.007 | 0.021 | 0.034 | 0.024 | 0.039
CC[C@H](C)[C@H](NC(=O)[C@H](C)NC(=O)[C@H](CCCNC(=N)N)NC(=O)[C@H](CC(=O)O)NC(=O)[C@H](Cc1c[nH]c2ccccc12)NC(=O)[C@H](C)NC(=O)[C@H](CCC(=O)O)NC(=O)[C@H](Cc1c[nH]c2ccccc12)NC(=O)[C@@H](NC(=O)[C@@H](N)[C@@H](C)O)[C@@H](C)O)C(=O)N[C@@H](C)C(=O)N[C@@H](CCC(=O)O)C(=O)N[C@@H](Cc1ccc(O)cc1)C(=O)N[C@@H](C)C(=O)N[C@@H](C)C(=O)N[C@@H](CCCNC(=N)N)C(=O)N[C@H](C(=O)N[C@@H](CCC(=O)O)C(=O)N[C@@H](C)C(=O)N[C@@H](CC(C)C)C(=O)N[C@H](C(=O)N[C@@H](CCCNC(=N)N)C(=O)N[C@@H](C)C(=O)N[C@@H](C)C(=O)N[C@@H](CCC(N)=O)C(=O)N[C@@H](CCC(=O)O)C(=O)N[C@@H](CCC(N)=O)C(=O)N[C@@H](CCC(N)=O)C(=O)N[C@@H](CCC(=O)O)C(=O)N[C@@H](CCCCN)C(=O)N[C@@H](CC(N)=O)C(=O)N[C@@H](CCC(=O)O)C(=O)N[C@@H](C)C(=O)N[C@@H](C)C(=O)N[C@@H](CC(C)C)C(=O)N[C@@H](CCCNC(=N)N)C(=O)N[C@@H](CCC(=O)O)C(=O)N[C@@H](CC(C)C)C(=O)O)[C@@H](C)CC)[C@@H](C)CC | 86 | 0.717 | 978 | 0.007 (≈ 1.59 nM) | 0.018 (≈ 4.08 nM) | 0.025 (≈ 5.66 nM) | 0.015 (≈ 3.4 nM) | 0.021 (≈ 4.76 nM)
H-MTWMAWDRAIANYAALIHALIEAAQNQQEKNEAALLEL-OH |  |  |  | 0.061 | 0.079 | 0.079 | 0.12 | 0.25
H-TTWEAWDRAIAEYAARIEALIRAAQEQQEKLEAALREL-OH | 86 | 0.15 | 1070 | 0.012 | 0.045 | 0.028 | 0.025 | 0.044
H-MTWEAWDRAIAEYAARIEALIRAAQEQQEKNEAALREL-OH |  | 0.533 | 306 | 0.007 | 0.026 | 0.033 | 0.014 | 0.021
H-TTWEAWDRAIAEYAARIEALIRALQEQQEKNEAALREL-OH |  | 0.167 | 912 | 0.011 | 0.035 | 0.028 | 0.035 | 0.05

Reference: ChEMBL document CHEMBL1147044, “Design of helical, oligomeric HIV-1 fusion inhibitor peptides with potent activity against enfuvirtide-resistant virus” (Proc Natl Acad Sci U S A, 2007)
